Assay [1] in a line: Cytotoxicity against human HOP62 cells by MTT assay. The following applies: HOP-62. The format is functional. In outline: (§1)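 NCI-60 screen: a single-dose 10 μM pre-test, then a five-concentration assay for promoted compounds. GI₅₀ is the concentration giving 50% growth inhibition versus control, taken from concentration-response curves. GI₅₀ values below the lowest concentration were recorded as 10 nM, and values above the range at the top concentration.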
(In general: Formazan colour is commonly taken as a measure of viable cells.)

Assay [2] is described as follows: Cytotoxicity against human HCT116 cells by MTT assay. It counts as functional. The following applies: HCT-116. In outline:
as §1

The nature of assay [3]: Cytotoxicity against human SF539 cells by MTT assay. It counts as functional. The following applies: SF-539. In outline:
as §1

Assay [4] can be described thus: Cytotoxicity against human UACC62 cells by MTT assay. It counts as functional. As to conditions: UACC-62. A digest of the protocol: as §1
Assay [5] in a line: Cytotoxicity against human OVCAR3 cells by MTT assay. The format is functional. The following applies: OVCAR-3. A digest of the protocol: as §1
Another assay has as its system SN12C. Briefly: Cytotoxicity against human SN12C cells by MTT assay. The format is functional. A digest of the protocol: as §1
The nature of assay [6]: Cytotoxicity against human DU145 cells by MTT assay. It counts as functional. As to conditions: DU-145. A digest of the protocol: as §1
The subject of the next assay is MCF7. Briefly: Cytotoxicity against human MCF7 cells by MTT assay. It counts as functional. In outline: as §1
In assay [7] the target is T1, DNA topoisomerase 1 (Homo sapiens) (UniProt P11387).
T1 sequence (whole entry): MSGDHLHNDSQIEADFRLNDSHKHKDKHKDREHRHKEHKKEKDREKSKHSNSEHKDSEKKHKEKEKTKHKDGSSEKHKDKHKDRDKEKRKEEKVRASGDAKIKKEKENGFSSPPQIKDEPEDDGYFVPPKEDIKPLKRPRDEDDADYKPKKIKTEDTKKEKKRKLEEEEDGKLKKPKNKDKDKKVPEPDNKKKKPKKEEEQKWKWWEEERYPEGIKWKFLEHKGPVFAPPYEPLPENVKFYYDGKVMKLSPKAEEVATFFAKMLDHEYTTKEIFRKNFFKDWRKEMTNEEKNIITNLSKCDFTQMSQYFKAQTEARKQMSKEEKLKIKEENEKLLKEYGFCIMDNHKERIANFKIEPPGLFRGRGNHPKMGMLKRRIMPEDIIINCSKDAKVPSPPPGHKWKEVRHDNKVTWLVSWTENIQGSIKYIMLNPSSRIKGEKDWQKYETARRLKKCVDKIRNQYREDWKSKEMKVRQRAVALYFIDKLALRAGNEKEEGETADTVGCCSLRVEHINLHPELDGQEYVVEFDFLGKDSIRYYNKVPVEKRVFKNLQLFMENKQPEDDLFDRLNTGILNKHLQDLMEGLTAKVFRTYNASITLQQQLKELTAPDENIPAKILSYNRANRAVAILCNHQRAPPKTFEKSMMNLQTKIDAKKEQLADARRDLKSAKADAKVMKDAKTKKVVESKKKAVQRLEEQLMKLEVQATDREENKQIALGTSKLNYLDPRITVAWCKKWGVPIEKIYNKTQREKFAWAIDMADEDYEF
Put plainly: Activity at recombinant Top1 (unknown origin) using 3'-[32P]-labeled double-stranded DNA (117 bp) as substrate assessed as induction of DNA cleavage at 0.1 to 100 uM incubated for 20 mins by electrophoretic assay relative to 1 uM camptothecin.

The target of assay [8] is Tyrosyl-DNA phosphodiesterase 1 (Homo sapiens, UniProt Q9NUW8). Briefly: Inhibition of recombinant TDP1 (unknown origin) using 5'-[32P]-labeled single-stranded DNA oligonucleotide containing 3'-phosphotyrosine (N14Y) as substrate for 15 mins by PAGE assay.
Chain of Tyrosyl-DNA phosphodiesterase 1 (Q9NUW8 whole entry): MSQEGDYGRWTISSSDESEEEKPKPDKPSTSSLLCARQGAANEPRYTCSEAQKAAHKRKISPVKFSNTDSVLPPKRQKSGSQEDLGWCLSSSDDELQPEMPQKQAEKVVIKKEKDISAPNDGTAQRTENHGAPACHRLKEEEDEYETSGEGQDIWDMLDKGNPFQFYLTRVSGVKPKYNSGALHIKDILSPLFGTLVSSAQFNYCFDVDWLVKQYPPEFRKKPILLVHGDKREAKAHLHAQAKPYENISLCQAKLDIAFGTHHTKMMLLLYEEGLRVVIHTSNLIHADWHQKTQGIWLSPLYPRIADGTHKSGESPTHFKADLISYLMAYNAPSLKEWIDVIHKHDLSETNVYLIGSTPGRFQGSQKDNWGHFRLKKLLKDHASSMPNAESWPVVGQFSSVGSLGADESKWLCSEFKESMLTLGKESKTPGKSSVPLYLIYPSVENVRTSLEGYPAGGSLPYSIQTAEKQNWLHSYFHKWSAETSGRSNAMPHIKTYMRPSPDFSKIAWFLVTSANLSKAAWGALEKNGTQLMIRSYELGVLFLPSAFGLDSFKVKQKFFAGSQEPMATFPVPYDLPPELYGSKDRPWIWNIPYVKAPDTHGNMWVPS
Assay [9] concerns the target T2, Tyrosyl-DNA phosphodiesterase 2 (Homo sapiens, UniProt O95551).
T2 sequence (O95551 whole entry): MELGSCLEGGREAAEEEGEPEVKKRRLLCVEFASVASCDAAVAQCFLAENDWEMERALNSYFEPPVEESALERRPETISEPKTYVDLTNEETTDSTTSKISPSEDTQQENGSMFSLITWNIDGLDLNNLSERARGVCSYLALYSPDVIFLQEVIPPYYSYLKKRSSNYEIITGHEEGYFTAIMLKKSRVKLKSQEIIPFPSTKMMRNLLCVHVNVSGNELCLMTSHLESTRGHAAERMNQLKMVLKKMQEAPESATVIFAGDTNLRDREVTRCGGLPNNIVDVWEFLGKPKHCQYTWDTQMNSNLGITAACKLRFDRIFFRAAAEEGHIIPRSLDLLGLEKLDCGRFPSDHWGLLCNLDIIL
Briefly: Inhibition of recombinant human TDP2 using alpha32P-cordycepin-[…]-labeled 19-mer single-stranded oligonucleotide DNA containing 5'-phosphotyrosine (Y19) for 15 mins by PAGE assay.

By GI50 is commonly meant the concentration that inhibits growth by half. Read a high GI50 as less potent growth inhibition. One may read the pIC50 as −log10 of the IC50, conventionally taken in molar units.

pIC50: −log10 of the molar value.

As to `O=C1c2cc3c(cc2-c2c1c1ccc(F)cc1c(=O)n2CCCn1ccnc1)OCO3`, the GI50 in assay [1] was under 10 nM; in assay [2], under 10 nM; in assay [3] it was under 10 nM; in assay [4], under 10 nM; in assay [5] it was 19 nM; in the assay with SN12C, under 10 nM. Further, the GI50 (in [6]; with MCF7) was under 10 nM each time. For the same compound, the Activity in assay [7] is 75%.

As to `O=C1c2cc3c(cc2-c2c1c1ccc(Cl)cc1c(=O)n2CCCNCCO)OCO3`, the GI50 in assay [1] is 71 nM; in [2], 105 nM; in [3] it was 240 nM; in assay [4], 43 nM; in assay [5], 1320 nM; in the assay on SN12C it was 1070 nM. Further, the GI50 in assay [6] stood at 59 nM; with MCF7, 18 nM. Moreover, the figures for the pIC50 in assay [8] and in assay [9] were 5.20 and 5.05, respectively. Further, the Activity in [7] amounted to 75%.

On to `O=C1c2cc3c(cc2-c2c1c1cc(Cl)c(Cl)cc1c(=O)n2C[C@H](O)CO)OCO3`, for which the GI50 in assay [1] was under 10 nM; in assay [2] it was under 10 nM; in assay [3], under 10 nM; in assay [4], under 10 nM; in assay [5], 16 nM; with SN12C, under 10 nM. For the same compound, the GI50 (in assay [6]; in the assay with MCF7) was under 10 nM throughout. In assay [7], the Activity amounted to 50%.

Turning to `O=C1c2cc3c(cc2-c2c1c1ccc(Cl)cc1c(=O)n2CCCN1CCOCC1)OCO3`, the Activity in assay [7] was 20%.

In the case of `O=C1c2cc3c(cc2-c2c1c1cc(F)c(F)cc1c(=O)n2CCCn1ccnc1)OCO3`, the GI50 is under 10 nM in assay [1]; under 10 nM in assay [2]; under 10 nM in assay [3]; under 10 nM in assay [4]; 115 nM in [5]; under 10 nM in the assay with SN12C. For the same compound, the GI50 (in assay [6]; in the assay on MCF7) was under 10 nM throughout. In [7], the Activity came out at 20%.

Take `O=C1c2cc3c(cc2-c2c1c1ccc(Cl)cc1c(=O)n2C[C@H](O)CO)OCO3`: the GI50 is 22 nM in assay [1]; 20 nM in assay [2]; 25 nM in assay [3]; 12 nM in assay [4]; 62 nM in [5]; 27 nM in the assay with SN12C. For the same compound, the figures for the GI50 (in assay [6]; with MCF7) were 32 nM and under 10 nM, respectively. Besides, the Activity in [7] amounted to 50%.

On to `O=C1c2cc3c(cc2-c2c1c1ccc(F)cc1c(=O)n2CCCNCCO)OCO3`, for which the GI50 in [1] worked out at 36 nM; in assay [2], 19 nM; in [3], 41 nM; in assay [4] it was 28 nM; in assay [5] it was 76 nM; in the assay with SN12C, 107 nM. For the same compound, the GI50 was 33 nM in assay [6] and under 10 nM in the assay on MCF7. Also, the pIC50 in [8] is 5.21; in assay [9], 5.20. In addition, the Activity in assay [7] came to 50%.

Take `O=C1c2cc3c(cc2-c2c1c1ccc(F)cc1c(=O)n2C[C@H](O)[C@@H](O)[C@H](O)CO)OCO3`: the GI50 in [1] is 32 nM; in assay [2] it was 35 nM; in [3], 29 nM; in assay [4], 25 nM; in assay [5], 100 nM; in the assay on SN12C it was 79 nM. Further, the GI50 in assay [6] stood at 51 nM; with MCF7 it was 12 nM. The Activity in [7] came out at 50%.

In the case of `O=C1c2cc3c(cc2-c2c1c1ccc(Cl)cc1c(=O)n2CCCn1ccnc1)OCO3`, the GI50 in assay [1] was under 10 nM; in assay [2] it was under 10 nM; in assay [3], under 10 nM; in assay [4], under 10 nM; in assay [5] it was 40 nM; in the assay on SN12C it was under 10 nM. Besides, the GI50 (in [6]; in the assay on MCF7) was under 10 nM in each case. Besides, in assay [7], the Activity came out at 50%.

Turning to `O=C1c2cc3c(cc2-c2c1c1ccc(F)cc1c(=O)n2CCCN1CCOCC1)OCO3`, in assay [7], the Activity turned out to be 20%.

With `O=C1c2cc3c(cc2-c2c1c1cc(Cl)c(Cl)cc1c(=O)n2CCCn1ccnc1)OCO3`, the GI50 in assay [1] was under 10 nM; in assay [2], under 10 nM; in assay [3], under 10 nM; in assay [4] it was under 10 nM; in assay [5] it was 43 nM; in the assay with SN12C, under 10 nM. Further, the GI50 (in [6]; with MCF7) was under 10 nM throughout. For the same compound, the Activity in assay [7] was 20%.

For the compound `O=C1c2cc3c(cc2-c2c1c1cc(F)c(F)cc1c(=O)n2C[C@H](O)CO)OCO3`, the GI50 in [1] turned out to be 22 nM; in assay [2] it was 37 nM; in assay [3] it was 29 nM; in assay [4], 15 nM; in [5], 224 nM; with SN12C it was 33 nM. The GI50 in assay [6] is 41 nM; with MCF7, under 10 nM. Moreover, in assay [7], the Activity came to 50%.

Consider `COc1cc2c3c(n(CCCNCCO)c(=O)c2cc1OC)-c1cc2c(cc1C3=O)OCO2` [LMP-744], for which the GI50 in assay [1] came out at 10 nM; in [2], 150 nM; in [3], 90 nM; in assay [5], 1500 nM; with SN12C, 10 nM. Besides, in [7], the Activity was 100%.

On to `O=C1c2cc3c(cc2-c2c1c1ccc(Cl)cc1c(=O)n2C[C@H](O)[C@H](O)[C@H](O)CO)OCO3`, for which, in assay [7], the Activity came out at 20%.

As to `O=C1c2cc3c(cc2-c2c1c1ccc(F)cc1c(=O)n2C[C@H](O)CO)OCO3`, the GI50 in [1] came out at 49 nM; in [2], 79 nM; in [3], 51 nM; in assay [4], 45 nM; in [5] it was 182 nM; in the assay on SN12C, 76 nM. In addition, the results for the GI50 (in assay [6]; with MCF7) were 102 nM and 32 nM, respectively. Also, in assay [7], the Activity stood at 100%.
